ChEMBL document CHEMBL4613263, “Optimization of Tetrahydroindazoles as Inhibitors of Human Dihydroorotate Dehydrogenase and Evaluation of Their Activity and In Vitro Metabolic Stability” (J Med Chem, 2020)
pIC50: −log10 of the molar value. Converted amounts (≈) assume the structure as drawn. The source made the active and inactive calls. No cut-off for these calls is given here.

Experiments:
[1] = Kinetic aqueous solubility of compound in Prima HT solution at pH 7.4 incubated for 4 hrs by UV-spectrophotometry; assay type: physicochemical; conditions: read-out: Kinetic_solubility
Method in brief: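 20 mM DMSO stocks diluted 100× into Prima HT buffer at pH 7.4 and shaken 4 h at rt. Samples filtered through 0.22 µm, mixed 1:1 with isopropanol and scanned by UV from 190–400 nm against stock reference standards.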

[2] = Metabolic stability in human liver microsomes assessed as half life at 1 uM incubated for 60 mins by LC-MS/MS analysis; assay type: ADME, Microsome; conditions: for half-life at 1 µM: liver microsomes
Method in brief: (§1)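 Compound at 1 µM with 1.0 mg/mL human or mouse liver microsomes in 50 mM potassium phosphate pH 7.4, preincubated 5 min at 37 °C. Started with 1 mM NADPH (or blank buffer). Quenched with cold acetonitrile containing glipizide at 0, 5, 15, 30, 60 min. Parent loss tracked by LC-MS/MS in MRM mode; t½ = 0.693/k from slope of peak-area ratio versus time.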

[3] = Metabolic stability in CD-1 mouse liver microsomes assessed as half life at 1 uM incubated for 60 mins by LC-MS/MS analysis; assay type: ADME, Microsome; conditions: for half-life at 1 µM: CD-1, mouse, liver microsomes; method in brief: as §1
[4] = Antiproliferative activity against human ARN8 cells assessed as reduction in cell viability incubated for 72 hrs by SRB assay; assay type: functional, cell-based; conditions: for pIC50: Homo sapiens, ARN8, 72 h, read-out: IC50
[5] = Cytotoxicity against human HNDF cells assessed as reduction in cell viability incubated for 72 hrs by SRB assay; assay type: cell-based; conditions: for pIC50: Homo sapiens, 72 h, read-out: IC50
Method in brief: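 Human normal dermal fibroblasts seeded at 15×10^2 per well and left 24 h, then exposed to compound for 72 h with 0.1% DMSO final. Cells fixed with TCA at 4 °C for 1 h, stained with SRB, solubilized in 10 mM Tris and read at 490 nm. Values normalized to DMSO control. Tabulated means come only from experiments where IC50 fell below 10 000 nM.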

[6] = Cytotoxicity against human HNDF cells assessed as reduction in cell viability incubated with compound at higher concentration for 72 hrs in presence of 100 uM […], uridine by SRB assay; assay type: cell-based
Method in brief: (§2)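 Normal dermal fibroblasts seeded at 15×10^2 per well and left 24 h, then treated 72 h in medium with 0.1% DMSO final plus 100 µM uridine. Fixed with TCA, stained with 0.4% SRB, dye dissolved in Tris and read at 490 nm. Growth/viability given as % of DMSO control; mean ± SD of three technical replicates.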

Homo sapiens [7] = species: Homo sapiens; assay: Antiproliferative activity against human ARN8 cells assessed as reduction in cell viability incubated with compound at higher concentration for 72 hrs in presence of 100 uM […], uridine by SRB assay; assay type: functional, cell-based
Homo sapiens [8] = species: Homo sapiens; assay: Antiproliferative activity against human ARN8 cells assessed as reduction in cell viability at 0.005 to 10 uM incubated for 72 hrs in presence of 100 uM […], uridine by SRB assay; assay type: functional, cell-based
[9] = Cytotoxicity against human HNDF cells assessed as reduction in cell viability incubated for 72 hrs in presence of 100 uM […], uridine by SRB assay; assay type: cell-based; method in brief: as §2
[10] = biological target: T1, Dihydroorotate dehydrogenase (quinone), mitochondrial (Homo sapiens, UniProt Q02127); assay: Inhibition of DHOH in human ARN8 cells assessed as gammaH2AX level at 20 uM incubated for 1 hr in presence of pan-caspase inhibitor, Z-VAD-FMK by Western blot analysis; assay type: cell-based
Method in brief: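 ARN8 cells treated 24 h at 20 nM, with 20 µM Z-VAD-FMK or vehicle added 4.5 h before harvest. Etoposide arm was 20 µM for 1 h alongside Z-VAD-FMK. Lysates normalized for protein and analysed by western blot for p53, p-Ser15 p53, γ-H2AX, H2AX and cleaved PARP (85 kDa) against stain-free total-protein loading.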

[11] = biological target: DNA topoisomerase 2-alpha (Homo sapiens) (UniProt P11388); conditions: 20 uM
[12] = biological target: DNA topoisomerase 2-alpha (Homo sapiens) (UniProt P11388); conditions: 20 uM; remark: listed apart in the source
[13] = biological target: DNA topoisomerase 2-alpha (Homo sapiens) (UniProt P11388); conditions: 20 uM; remark: listed apart in the source
[14] = biological target: DNA topoisomerase 2-alpha (Homo sapiens) (UniProt P11388); conditions: 20 uM; remark: listed apart in the source
[15] = biological target: DNA topoisomerase 2-alpha (Homo sapiens) (UniProt P11388); conditions: 20 uM; remark: listed apart in the source
[16] = biological target: DNA topoisomerase 2-alpha (Homo sapiens) (UniProt P11388); conditions: 20 uM; remark: listed apart in the source
[17] = biological target: T1, Dihydroorotate dehydrogenase (quinone), mitochondrial; assay: Inhibition of DHODH in human ARN8 cells assessed as activation of p53-dependent transcription at 0.05 to 10 uM incubated for 16 hrs by CPRG assay; assay type: cell-based
Method in brief: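 ARN8 cells carrying the RGCΔFos-LacZ p53 reporter seeded at 2×10^4 per well and left 24 h, then treated 16 h (0.1% DMSO final, ±100 µM uridine). Cells washed, lysed and frozen at −20 °C for at least 2 h. β-galactosidase measured with CPRG substrate at pH 7.5, read at 590 nm after 24 h. Result is fold change vs DMSO; mean ± SD of three technical replicates.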

[18] = biological target: T1, Dihydroorotate dehydrogenase (quinone), mitochondrial; assay: Inhibition of recombinant human N-terminal His-tagged DHODH (31 to 395 residues) expressed in Escherichia coli expression system using dihydroorotic acid as substrate by DCIP assay
[19] = biological target: T1, Dihydroorotate dehydrogenase (quinone), mitochondrial; assay: Inhibition of recombinant human DHODH using dihydroorotic acid as substrate measured for 68 mins by DCIP based colorimetric assay
[20] = Drug metabolism in CD-1 mouse liver microsomes assessed as hydroxylation-mediated M1 metabolite with m/z as 397.1 formation by measuring retention time at 10 uM incubated for 60 mins by LC-MS/MS analysis; assay type: ADME, Microsome; conditions: 1 h
Method in brief: (§3)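 10 µM compound in 100 mM phosphate pH 7.4 with pooled female CD-1 mouse liver microsomes and NADPH, at 37 °C for 0, 10, 20, 40 and 60 min. Stopped with equal-volume cold acetonitrile, then centrifuged, dried and reconstituted. Metabolites and parent resolved on C18 UHPLC with ion-trap MS. Each peak reported as % of total (metabolite + parent) area.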

[21] = Drug metabolism in CD-1 mouse liver microsomes assessed as hydroxylation-mediated M2 metabolite with m/z as 397.1 formation by measuring retention time at 10 uM incubated for 60 mins by LC-MS/MS analysis; assay type: ADME, Microsome; conditions: 1 h; method in brief: as §3
[22] = Drug metabolism in CD-1 mouse liver microsomes assessed as disappearance of parent compound by measuring parent compound retention time at 10 uM incubated for 60 mins by LC-MS/MS analysis; assay type: ADME, Microsome; conditions: 1 h; method in brief: as §3

T1 sequence (Q02127 whole entry): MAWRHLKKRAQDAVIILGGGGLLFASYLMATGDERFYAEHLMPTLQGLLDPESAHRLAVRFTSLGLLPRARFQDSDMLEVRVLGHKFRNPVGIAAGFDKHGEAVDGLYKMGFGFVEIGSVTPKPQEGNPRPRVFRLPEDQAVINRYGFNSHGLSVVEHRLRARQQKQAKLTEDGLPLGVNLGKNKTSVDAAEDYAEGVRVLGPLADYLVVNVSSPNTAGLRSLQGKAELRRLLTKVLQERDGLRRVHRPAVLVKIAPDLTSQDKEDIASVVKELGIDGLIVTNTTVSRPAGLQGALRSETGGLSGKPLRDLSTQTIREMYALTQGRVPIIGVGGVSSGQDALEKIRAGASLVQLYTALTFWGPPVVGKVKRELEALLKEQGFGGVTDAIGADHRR
DNA topoisomerase 2-alpha (Homo sapiens), sequence (P11388 whole entry): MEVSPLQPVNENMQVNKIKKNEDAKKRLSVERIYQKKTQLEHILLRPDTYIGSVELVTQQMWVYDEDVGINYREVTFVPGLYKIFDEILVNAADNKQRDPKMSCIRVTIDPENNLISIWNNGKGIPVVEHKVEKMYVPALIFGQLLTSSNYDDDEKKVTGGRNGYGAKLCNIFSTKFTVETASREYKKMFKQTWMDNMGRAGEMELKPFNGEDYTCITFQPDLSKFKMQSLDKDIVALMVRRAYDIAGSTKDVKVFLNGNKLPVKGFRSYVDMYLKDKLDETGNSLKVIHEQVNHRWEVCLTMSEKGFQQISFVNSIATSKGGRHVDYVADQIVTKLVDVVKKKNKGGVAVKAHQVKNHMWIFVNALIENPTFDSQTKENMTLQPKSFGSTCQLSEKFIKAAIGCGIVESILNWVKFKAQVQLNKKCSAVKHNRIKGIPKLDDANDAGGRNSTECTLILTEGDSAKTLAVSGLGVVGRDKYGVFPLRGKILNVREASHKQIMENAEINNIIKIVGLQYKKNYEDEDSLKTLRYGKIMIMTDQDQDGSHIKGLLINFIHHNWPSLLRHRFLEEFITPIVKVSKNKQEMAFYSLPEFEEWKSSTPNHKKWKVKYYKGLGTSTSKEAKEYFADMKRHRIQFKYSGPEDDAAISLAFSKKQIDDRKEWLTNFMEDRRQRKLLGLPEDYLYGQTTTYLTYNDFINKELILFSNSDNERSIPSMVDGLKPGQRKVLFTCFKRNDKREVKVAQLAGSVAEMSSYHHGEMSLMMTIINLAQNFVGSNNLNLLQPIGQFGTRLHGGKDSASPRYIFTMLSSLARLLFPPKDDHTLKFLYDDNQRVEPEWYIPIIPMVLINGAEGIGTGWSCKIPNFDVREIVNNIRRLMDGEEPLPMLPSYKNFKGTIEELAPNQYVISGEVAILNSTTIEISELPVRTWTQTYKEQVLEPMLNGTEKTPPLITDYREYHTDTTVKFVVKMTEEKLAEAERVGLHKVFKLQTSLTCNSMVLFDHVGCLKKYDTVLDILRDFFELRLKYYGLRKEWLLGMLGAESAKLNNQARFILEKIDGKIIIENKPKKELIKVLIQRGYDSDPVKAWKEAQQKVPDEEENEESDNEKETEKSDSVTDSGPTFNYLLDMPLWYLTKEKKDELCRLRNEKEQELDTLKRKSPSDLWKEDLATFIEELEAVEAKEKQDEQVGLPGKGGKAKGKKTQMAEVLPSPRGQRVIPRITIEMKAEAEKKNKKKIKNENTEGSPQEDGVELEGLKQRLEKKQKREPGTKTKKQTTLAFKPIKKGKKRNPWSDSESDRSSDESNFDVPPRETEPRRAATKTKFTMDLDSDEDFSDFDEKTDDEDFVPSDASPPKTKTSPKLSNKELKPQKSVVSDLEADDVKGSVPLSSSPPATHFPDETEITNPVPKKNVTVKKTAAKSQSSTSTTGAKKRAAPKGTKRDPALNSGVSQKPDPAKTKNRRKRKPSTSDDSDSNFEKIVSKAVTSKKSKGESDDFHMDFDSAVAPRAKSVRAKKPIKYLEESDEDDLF

Molecule `Cc1ccccc1-n1ncc2c1CCC[C@H]2NC(=O)c1noc2c1CCCC2` has a solubility kinetic at 4 h [1] of 10 µM (≈ 3.76 µg/mL), a half-life at 1 µM [2] of 23 min and a half-life at 1 µM [3] of 6 min. For the same molecule, the pIC50 [4] was 7.85, the pIC50 [5] was under 5.00 and the Activity [6] was “Non-Toxic”. The inhibition (Homo sapiens [7]) was “Active”.
In the case of `Cc1cccc(-n2ncc3c2CCCC3NC(=O)c2noc3c2CCCC3)c1C` (racemic), the pIC50 [4] was 7.64, the pIC50 [5] was 5.11 and the Activity (Homo sapiens [8]) was “inactive”. The Activity [6] was “Non-Toxic”, the Activity [9] was “Toxic” and the inhibition (Homo sapiens [7]) was “Active”.
Work on `O=C(N[C@@H]1CCCc2c1cnn2-c1ccccc1F)c1ncc2ccccn12` yielded a pIC50 [4] of 7.42 and a pIC50 [5] of 5.03.
Work on `Cc1cccc(-n2ncc3c2CCCC3NC(=O)c2noc3c2CCCC3)c1` (racemic) yielded a pIC50 [4] of 6.77 and a pIC50 [5] of 5.10.
With `O=C(N[C@@H]1CCCc2c1cnn2-c1ccccc1F)c1cc(C(F)(F)F)ccn1` the solubility kinetic at 4 h [1] was under 5 µM, the Stability ([2]; microsomes, 1 h, 1 µM) was “Stable” and the half-life at 1 µM [3] was 54 min. The pIC50 [4] was 6.96, the pIC50 [5] was under 5.00 and the Activity (Homo sapiens [8]) was “inactive”. For the same molecule, the Activity [9] was “Toxic”.
`O=C(NC1CCCc2c1cnn2-c1ccccc1)c1noc2c1CCCC2` (racemic) showed a pIC50 [4] of 6.37 and a pIC50 [5] of 5.15.
In the case of `O=C(N[C@@H]1CCCc2c1cnn2-c1ccccc1F)c1ccccn1`, the half-life at 1 µM [2] was over 60 min, the half-life at 1 µM [3] was 1 min and the pIC50 [4] was 6.03. For the same molecule, the pIC50 [5] was under 5.00.
For `Cc1ccccc1-n1ncc2c1CCC[C@H]2NC(=O)c1onc2c1CCCC2`, the pIC50 [4] was 7.14 and the pIC50 [5] was under 5.00.
In the case of `Cc1c(-c2ccc(-c3ccccc3F)cc2)nc2ccc(F)cc2c1C(=O)O` [BREQUINAR], the solubility kinetic at 4 h [1] was 110 µM (≈ 41.3 µg/mL), the half-life at 1 µM [2] was over 60 min and the Stability ([3]; mouse, microsomes, 1 h, 1 µM) was “Stable”. The pIC50 [4] was 6.40 and the pIC50 [5] was under 5.00.
With `O=C(N[C@H]1CCCc2c1cnn2-c1ccccc1F)c1ccccn1` the IC50 [4] was “Not Active” and the IC50 [5] was “Not Active”.
For `COc1cc([C@@H]2c3cc4c(cc3[C@@H](O[C@@H]3O[C@@H]5CO[C@@H](C)O[C@H]5[C@H](O)[C@H]3O)[C@H]3COC(=O)[C@H]23)OCO4)cc(OC)c1O`, the inhibition [10] was “Active”, the inhibition [11] was “Active” and the inhibition [12] was “Active”. The inhibition [13] was “Active”, the inhibition [14] was “Active” and the inhibition [15] was “Active”. For the same molecule, the inhibition [16] was “Active”.
In the case of `O=C(N[C@H]1CCCc2c1cnn2-c1ccccc1F)c1noc2c1CCCC2`, the IC50 [4] was “Not Active” and the IC50 [5] was “Not Active”.
For `O=C(N[C@@H]1CCCc2c1cnn2-c1ccccc1F)c1noc2c1CCCC2`, the pIC50 [4] was 7.10, the pIC50 [5] was 5.00 and the Activity (Homo sapiens [8]) was “inactive”.
With `O=C(N[C@H]1CCCc2c1cnn2-c1ccccc1F)c1onc2c1CCCC2` the inhibition [17] was “inactive”, the IC50 [4] was “Not Active” and the IC50 [5] was “Not Active”. For the same molecule, the pIC50 [18] was 5.19.
For `O=C(NC1CCCc2c1cnn2-c1ccccc1F)c1ccccn1` (racemic), the pIC50 [4] was 5.27 and the pIC50 [5] was under 5.00.
In the case of `O=C(NC1CCCc2c1cnn2-c1ccccc1F)c1ccccc1` (racemic), the IC50 [4] was “Not Active” and the IC50 [5] was “Not Active”.
Molecule `Cc1ccnc(C(=O)N[C@@H]2CCCc3c2cnn3-c2ccccc2C)c1` has a solubility kinetic at 4 h [1] of 110 µM (≈ 38.1 µg/mL), a half-life at 1 µM [2] of over 60 min and a half-life at 1 µM [3] of 10 min. For the same molecule, the pIC50 [4] was 7.21, the pIC50 [5] was under 5.00 and the Activity (Homo sapiens [8]) was “inactive”. The Activity [9] was “Toxic”.
For `Cc1ccc(F)c(-n2ncc3c2CCC[C@H]3NC(=O)c2onc3c2CCCC3)c1`, the pIC50 [4] was 6.70 and the pIC50 [5] was 5.17.
In the case of `O=C(N[C@@H]1CCCc2c1cnn2-c1ccccc1F)c1ncccn1`, the IC50 [4] was “Not Active” and the IC50 [5] was “Not Active”.
With `COC(=O)c1ccc(C(=O)NC2CCCc3c2cnn3-c2ccccc2F)nc1` (racemic) the pIC50 [19] was under 5.00.
In the case of `Cc1ccccc1-n1ncc2c1CCCC2NC(=O)c1noc2c1CCCC2` (racemic), the pIC50 [4] was 7.82, the pIC50 [5] was 5.07 and the Activity (Homo sapiens [8]) was “inactive”. For the same molecule, the Activity [6] was “Non-Toxic”, the Activity [9] was “Toxic” and the inhibition (Homo sapiens [7]) was “Active”.
`O=C(NC1CCCc2c1cnn2-c1ccccc1F)c1onc2c1CCCC2` (racemic) gave a pIC50 [4] of 6.66 and a pIC50 [5] of 5.05.
In the case of `O=C(N[C@@H]1CCCc2c1cnn2-c1ccccc1F)c1onc2c1CCCC2`, the Retention_time [20] was 4.1 min, the solubility kinetic at 4 h [1] was 15 µM (≈ 5.71 µg/mL) and the half-life at 1 µM [2] was 85 min. For the same molecule, the half-life at 1 µM [3] was 8 min, the inhibition [17] was “Active” and the pIC50 [4] was 6.80. The pIC50 [5] was under 5.00, the Retention_time [21] was 4.3 min and the Retention_time [22] was 5.3 min.
